From ChEMBL document CHEMBL3046353, “Synthesis and fungicidal activity of some 5-membered heterocyclic derivatives containing benzimidazoles” (1993)
Calls of active or inactive are those of the source. The rule behind the calls is not given here.

What was measured:
Spodoptera litura = assay: Insecticidal activity against Spodoptera litura; assay type: functional, organism-based
Echinochloa crus-galli [1] = assay: Post-emergence herbicidal activity against Echinochloa crus-galli (barnyard grass); assay type: functional, organism-based
Abutilon theophrasti [2] = assay: Post-emergence herbicidal activity against Abutilon theophrasti (velvetleaf); assay type: functional, organism-based
Echinochloa crus-galli [3] = assay: Herbicidal activity against Echinochloa crus-galli (barnyard grass) under paddy conditions; assay type: functional, organism-based
Oryza sativa [4] = assay: Post-emergence herbicidal activity against Oryza sativa (rice); assay type: functional, organism-based
Schoenoplectus acutus [5] = assay: Herbicidal activity against Schoenoplectus acutus (hardstem bulrush) under paddy conditions; assay type: functional, organism-based
Abutilon theophrasti [6] = assay: Pre-emergence herbicidal activity against Abutilon theophrasti (velvetleaf); assay type: functional, organism-based
Schoenoplectus acutus [7] = assay: Pre-emergence herbicidal activity against Schoenoplectus acutus (hardstem bulrush); assay type: functional, organism-based
Musca domestica = assay: Insecticidal activity against Musca domestica (house fly); assay type: functional, organism-based
Convolvulaceae [8] = assay: Pre-emergence herbicidal activity against Convolvulaceae (morning glory family); assay type: functional, organism-based
Sagittaria latifolia [9] = assay: Pre-emergence herbicidal activity against Sagittaria latifolia (broadleaf arrowhead); assay type: functional, organism-based
Helminthosporium = assay: Fungicidal activity against Helminthosporium oryzae at 500 ppm after 7 days by poisoned food technique; assay type: functional; conditions: 168 h, read-out: GI
Procedure, shortened: (§1)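 Cultures kept on potato dextrose agar. Each compound, dissolved in acetone, was added to potato dextrose agar at a final 500 ppm (w/v) (poisoned food technique). A disc cut from the periphery of a seven-day-old culture was inoculated onto each set. Control sets held potato dextrose agar only. The read-out is percentage inhibition of fungal growth relative to control.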

Oryza sativa [10] = assay: Herbicidal activity against Oryza sativa (rice) under paddy conditions; assay type: functional, organism-based
Culex pipiens pallens = assay: Insecticidal activity against Culex pipiens pallens (mosquito) at 3 to 5 ppm; assay type: functional, organism-based
Convolvulaceae [11] = assay: Herbicidal activity against Convolvulaceae (morning glory family) under paddy conditions; assay type: functional, organism-based
Rhizoctonia solani = assay: Fungicidal activity against Rhizoctonia solani at 500 ppm after 7 days by poisoned food technique; assay type: functional; conditions: 168 h, read-out: GI; procedure, shortened: as §1
Sagittaria latifolia [12] = assay: Herbicidal activity against Sagittaria latifolia (broadleaf arrowhead) under paddy conditions; assay type: functional, organism-based
Convolvulaceae [13] = assay: Post-emergence herbicidal activity against Convolvulaceae (morning glory family); assay type: functional, organism-based
Schoenoplectus acutus [14] = assay: Post-emergence herbicidal activity against Schoenoplectus acutus (hardstem bulrush); assay type: functional, organism-based
Sagittaria latifolia [15] = assay: Post-emergence herbicidal activity against Sagittaria latifolia (broadleaf arrowhead); assay type: functional, organism-based
Avena sativa [16] = assay: Herbicidal activity against Avena sativa under paddy conditions; assay type: functional, organism-based
Echinochloa crus-galli [17] = assay: Pre-emergence herbicidal activity against Echinochloa crus-galli (barnyard grass); assay type: functional, organism-based
Tetranychus cinnabarinus = assay: Insecticidal activity against Tetranychus cinnabarinus (carmine spider mite); assay type: functional, organism-based
Oryza sativa [18] = assay: Pre-emergence herbicidal activity against Oryza sativa (rice); assay type: functional, organism-based
Avena sativa [19] = assay: Post-emergence herbicidal activity against Avena sativa; assay type: functional, organism-based
Avena sativa [20] = assay: Pre-emergence herbicidal activity against Avena sativa; assay type: functional, organism-based

| SMILES | Activity (Spodoptera litura) | Activity (Echinochloa crus-galli [1]) | Activity (Abutilon theophrasti [2]) | Activity (Echinochloa crus-galli [3]) | Activity (Oryza sativa [4]) | Activity (Schoenoplectus acutus [5]) | Activity (Abutilon theophrasti [6]) | Activity (Schoenoplectus acutus [7]) | Activity (Musca domestica) | Activity (Convolvulaceae [8]) | Activity (Sagittaria latifolia [9]) | inhibition of growth at 500 ppm (Helminthosporium) [%] | Activity (Oryza sativa [10]) | Activity (Culex pipiens pallens) | Activity (Convolvulaceae [11]) | inhibition of growth at 500 ppm (Rhizoctonia solani) [%] | Activity (Sagittaria latifolia [12]) | Activity (Convolvulaceae [13]) | Activity (Schoenoplectus acutus [14]) | Activity (Sagittaria latifolia [15]) | also measured |
| --- | --- | --- | --- | --- | --- | --- | --- | --- | --- | --- | --- | --- | --- | --- | --- | --- | --- | --- | --- | --- | --- |
| Nn1c(SCc2nc3ccccc3[nH]2)nnc1-c1cccc(Cl)c1 | inactive | inactive | inactive | inactive | inactive | inactive | inactive | inactive | inactive | inactive | inactive | 89.3 | inactive | Active | inactive | 61.2 | inactive | inactive | inactive | inactive | Activity (Avena sativa [16]): inactive; Activity (Echinochloa crus-galli [17]): inactive; Activity (Tetranychus cinnabarinus): inactive; Activity (Oryza sativa [18]): inactive; Activity (Avena sativa [19]): inactive; Activity (Avena sativa [20]): inactive |
| Cc1ccc2[nH]c(CSc3nnc(-c4ccc(Cl)cc4)o3)nc2c1 | inactive | inactive | inactive | inactive | inactive | inactive | inactive | inactive | inactive | inactive | inactive | 100 | inactive | Active | inactive | 100 | inactive | inactive | inactive | inactive | Activity (Avena sativa [16]): inactive; Activity (Echinochloa crus-galli [17]): inactive; Activity (Tetranychus cinnabarinus): inactive; Activity (Oryza sativa [18]): inactive; Activity (Avena sativa [19]): inactive; Activity (Avena sativa [20]): inactive |
| Nn1c(SCc2nc3ccccc3[nH]2)nnc1-c1ccccc1 | inactive | inactive | inactive | inactive | inactive | inactive | inactive | inactive | inactive | inactive | inactive | 92.5 | inactive | Active | inactive | 74.5 | inactive | inactive | inactive | inactive | Activity (Avena sativa [16]): inactive; Activity (Echinochloa crus-galli [17]): inactive; Activity (Tetranychus cinnabarinus): inactive; Activity (Oryza sativa [18]): inactive; Activity (Avena sativa [19]): inactive; Activity (Avena sativa [20]): inactive |
| c1ccc(-c2nnc(SCc3nc4ccccc4[nH]3)s2)cc1 | inactive | inactive | inactive | inactive | inactive | inactive | inactive | inactive | inactive | inactive | inactive | 74.3 | inactive | Active | inactive | 69.8 | inactive | inactive | inactive | inactive | Activity (Avena sativa [16]): inactive; Activity (Echinochloa crus-galli [17]): inactive; Activity (Tetranychus cinnabarinus): inactive; Activity (Oryza sativa [18]): inactive; Activity (Avena sativa [19]): inactive; Activity (Avena sativa [20]): inactive |
| Clc1ccccc1-c1nnc(SCc2nc3ccccc3[nH]2)s1 | inactive | inactive | inactive | inactive | inactive | inactive | inactive | inactive | inactive | inactive | inactive | 68.2 | inactive | Active | inactive | 49.8 | inactive | inactive | inactive | inactive | Activity (Avena sativa [16]): inactive; Activity (Echinochloa crus-galli [17]): inactive; Activity (Tetranychus cinnabarinus): inactive; Activity (Oryza sativa [18]): inactive; Activity (Avena sativa [19]): inactive; Activity (Avena sativa [20]): inactive |
| c1ccc2[nH]c(CSc3nnc(-c4ccncc4)s3)nc2c1 | inactive | inactive | inactive | inactive | inactive | inactive | inactive | inactive | inactive | inactive | inactive | 54.5 | inactive | Active | inactive | 21.3 | inactive | inactive | inactive | inactive | Activity (Avena sativa [16]): inactive; Activity (Echinochloa crus-galli [17]): inactive; Activity (Tetranychus cinnabarinus): inactive; Activity (Oryza sativa [18]): inactive; Activity (Avena sativa [19]): inactive; Activity (Avena sativa [20]): inactive |
| Cc1ccc2[nH]c(CSc3nnc(-c4cccc(Cl)c4)s3)nc2c1 | inactive | inactive | inactive | inactive | inactive | inactive | inactive | inactive | inactive | inactive | inactive | 81.2 | inactive | Active | inactive | 60.4 | inactive | inactive | inactive | inactive | Activity (Avena sativa [16]): inactive; Activity (Echinochloa crus-galli [17]): inactive; Activity (Tetranychus cinnabarinus): inactive; Activity (Oryza sativa [18]): inactive; Activity (Avena sativa [19]): inactive; Activity (Avena sativa [20]): inactive |
